Assay results from ChEMBL document CHEMBL3259814, “Synthesis and biological evaluation of compounds which contain pyrazole, thiazole and naphthalene ring as antitumor agents” (Bioorg Med Chem Lett, 2014).
Calls of active or inactive are those of the source. The calls are words filed in the database; no cut-off is given here.

How the values were obtained:
[1] = Antiproliferative activity against human BGC823 cells assessed as growth inhibition after 24 to 48 hrs by CCK8 assay; format: functional, cell-based; conditions: BGC-823
Method in brief: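 The CCK8 assay was run on BGC823 cells alongside HeLa and HepG2 cells. Inhibition of cell proliferation was reported as IC50.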

[2] = system: HeLa; assay: cells; format: functional, cell-based; conditions: Homo sapiens
[3] = system: HepG2; assay: cells; format: functional, cell-based; conditions: Homo sapiens;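 further: antiproliferative effect read out as growth inhibition by CCK8 assay, measured after 24–48 h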
[4] = molecular target: Epidermal growth factor receptor (Homo sapiens, UniProt P00533); format: cell-based, Sf-9
Chain of Epidermal growth factor receptor (P00533 whole entry): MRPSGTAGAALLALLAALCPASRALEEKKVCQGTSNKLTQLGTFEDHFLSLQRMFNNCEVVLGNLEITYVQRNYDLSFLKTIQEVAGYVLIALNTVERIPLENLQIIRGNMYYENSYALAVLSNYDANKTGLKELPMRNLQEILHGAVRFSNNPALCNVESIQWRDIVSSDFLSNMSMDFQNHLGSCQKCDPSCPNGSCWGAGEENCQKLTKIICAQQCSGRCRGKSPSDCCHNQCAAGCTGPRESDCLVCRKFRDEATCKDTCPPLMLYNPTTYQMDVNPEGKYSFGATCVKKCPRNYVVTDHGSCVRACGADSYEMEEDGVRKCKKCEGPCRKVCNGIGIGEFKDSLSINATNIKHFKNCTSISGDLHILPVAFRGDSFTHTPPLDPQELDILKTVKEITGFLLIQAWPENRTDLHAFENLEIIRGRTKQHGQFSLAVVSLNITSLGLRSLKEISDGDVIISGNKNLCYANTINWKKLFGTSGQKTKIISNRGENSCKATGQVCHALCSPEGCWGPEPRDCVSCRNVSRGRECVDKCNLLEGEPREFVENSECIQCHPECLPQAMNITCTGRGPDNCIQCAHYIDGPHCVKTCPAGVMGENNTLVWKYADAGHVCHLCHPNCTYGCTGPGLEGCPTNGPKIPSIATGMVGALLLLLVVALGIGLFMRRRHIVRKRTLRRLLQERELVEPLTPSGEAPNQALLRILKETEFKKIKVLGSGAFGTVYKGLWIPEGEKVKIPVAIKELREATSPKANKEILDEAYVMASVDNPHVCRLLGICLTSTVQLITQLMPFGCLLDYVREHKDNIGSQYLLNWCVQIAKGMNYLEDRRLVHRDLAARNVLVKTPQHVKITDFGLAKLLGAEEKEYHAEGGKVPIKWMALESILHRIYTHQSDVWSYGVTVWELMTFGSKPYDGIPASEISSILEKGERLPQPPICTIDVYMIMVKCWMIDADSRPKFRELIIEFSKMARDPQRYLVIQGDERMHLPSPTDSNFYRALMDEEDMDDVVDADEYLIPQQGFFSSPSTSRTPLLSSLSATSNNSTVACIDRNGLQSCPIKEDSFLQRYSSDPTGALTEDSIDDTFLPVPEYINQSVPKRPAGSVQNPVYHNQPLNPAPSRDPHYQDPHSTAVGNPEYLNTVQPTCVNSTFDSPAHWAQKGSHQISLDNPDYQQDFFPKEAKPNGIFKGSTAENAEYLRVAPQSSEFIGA

[5] = system: HeLa; assay: Antimetastatic activity against human HeLa cells at 0.08 to 0.12 uM by transwell migration assay; format: functional, cell-based
Method in brief: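 HeLa cell migration was tested at 0.08, 0.10 and 0.12 µM. Migrating cells are expressed as a percentage of an untreated control set at 100%. Data are mean ± SD, with p < 0.05 versus control.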

[6] = Antiproliferative activity against human macrophages assessed as alteration in cell morphology after 24 hrs by CCK8 assay; format: cell-based, Macrophage
[7] = system: HeLa; assay: Toxicity against human HeLa cells assessed as survival at 0.14 uM by CCK8 assay; format: cell-based
Method in brief: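 HeLa survival ratio was measured against compound concentration by CCK8 assay, including 0.14 µM. This was done before the migration testing.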

IC50 [2] | IC50 [3] | IC50 [4] | Structure (SMILES) | IC50 [1] | Activity [5] | CC50 at 24 h [6] | Activity [7]
6.32 µM | 20.4 µM |  | O=C1CSC(N2N=C(c3ccc(Cl)cc3)CC2c2ccc3ccccc3c2)=N1 (centres undefined) | 13.2 µM |  |  | 
4.22 µM | 18.2 µM |  | O=C1CSC(N2N=C(c3ccc(Br)cc3)CC2c2ccc3ccccc3c2)=N1 (centres undefined) | 11.7 µM |  |  | 
11.2 µM | 19.5 µM |  | O=C1CSC(N2N=C(c3ccc(F)cc3)CC2c2cccc3ccccc23)=N1 (centres undefined) | 19.3 µM |  |  | 
4.62 µM | 10.1 µM |  | O=C1CSC(N2N=C(c3ccccc3)CC2c2cccc3ccccc23)=N1 (centres undefined) | 11.2 µM |  |  | 
9.17 µM | 24.1 µM |  | O=C1CSC(N2N=C(c3ccc(F)cc3)CC2c2ccc3ccccc3c2)=N1 (centres undefined) | 14.9 µM |  |  | 
0.86 µM | 8.49 µM | 0.12 µM | Cc1ccc(C2=NN(C3=NC(=O)CS3)C(c3ccc4ccccc4c3)C2)cc1C (centres undefined) | 6.02 µM | Active | 397 µM | Non-toxic
1.76 µM | 12.7 µM | 3.25 µM | Cc1ccc(C2=NN(C3=NC(=O)CS3)C(c3ccc4ccccc4c3)C2)cc1 (centres undefined) | 7.79 µM |  |  | 
1.48 µM | 10.4 µM |  | COc1ccc(C2=NN(C3=NC(=O)CS3)C(c3ccc4ccccc4c3)C2)cc1 (centres undefined) | 6.94 µM |  | 363 µM | 
2.54 µM | 7.85 µM | 5.53 µM | COc1ccc(C2=NN(C3=NC(=O)CS3)C(c3cccc4ccccc34)C2)cc1 (centres undefined) | 8.21 µM |  | 273 µM | 
5.81 µM | 13.4 µM |  | O=C1CSC(N2N=C(c3ccc(Br)cc3)CC2c2cccc3ccccc23)=N1 (centres undefined) | 14.6 µM |  |  | 
3.21 µM | 8.66 µM |  | Cc1ccc(C2=NN(C3=NC(=O)CS3)C(c3cccc4ccccc34)C2)cc1 (centres undefined) | 10 µM |  |  | 
1.33 µM | 5.94 µM | 1.32 µM | Cc1ccc(C2=NN(C3=NC(=O)CS3)C(c3cccc4ccccc34)C2)cc1C (centres undefined) | 7.11 µM |  | 383 µM | 
8.84 µM | 16.4 µM |  | O=C1CSC(N2N=C(c3ccc(Cl)cc3)CC2c2cccc3ccccc23)=N1 (centres undefined) | 16.4 µM |  |  | 
3.18 µM | 15.7 µM | 6.31 µM | O=C1CSC(N2N=C(c3ccccc3)CC2c2ccc3ccccc3c2)=N1 (centres undefined) | 8.86 µM |  | 345 µM | 
